# Activity calls are given as the source filed them. No cut-off for these calls is given here.
# Legend:
# [1] = target: Calcium/calmodulin-dependent protein kinase type II subunit alpha (Homo sapiens) (UniProt Q9UQM7); experiment: Inhibition of CAMK2a K2 labeling site in human Huh-7 cells at 1 uM by KiNativ Profiling analysis relative to control; format: cell-based
# [2] = target: Cyclin-dependent kinase 5 (Homo sapiens) (UniProt Q00535); experiment: Inhibition of CDK5 (unknown origin) at 10 uM by Ambit Kinomescan binding assay relative to control
# [3] = target: Myosin light chain kinase, smooth muscle (Homo sapiens) (UniProt Q15746); experiment: Inhibition of MYLK (unknown origin) at 10 uM by Ambit Kinomescan binding assay
# Myosin light chain kinase, smooth muscle (Homo sapiens), sequence (Q15746 whole entry): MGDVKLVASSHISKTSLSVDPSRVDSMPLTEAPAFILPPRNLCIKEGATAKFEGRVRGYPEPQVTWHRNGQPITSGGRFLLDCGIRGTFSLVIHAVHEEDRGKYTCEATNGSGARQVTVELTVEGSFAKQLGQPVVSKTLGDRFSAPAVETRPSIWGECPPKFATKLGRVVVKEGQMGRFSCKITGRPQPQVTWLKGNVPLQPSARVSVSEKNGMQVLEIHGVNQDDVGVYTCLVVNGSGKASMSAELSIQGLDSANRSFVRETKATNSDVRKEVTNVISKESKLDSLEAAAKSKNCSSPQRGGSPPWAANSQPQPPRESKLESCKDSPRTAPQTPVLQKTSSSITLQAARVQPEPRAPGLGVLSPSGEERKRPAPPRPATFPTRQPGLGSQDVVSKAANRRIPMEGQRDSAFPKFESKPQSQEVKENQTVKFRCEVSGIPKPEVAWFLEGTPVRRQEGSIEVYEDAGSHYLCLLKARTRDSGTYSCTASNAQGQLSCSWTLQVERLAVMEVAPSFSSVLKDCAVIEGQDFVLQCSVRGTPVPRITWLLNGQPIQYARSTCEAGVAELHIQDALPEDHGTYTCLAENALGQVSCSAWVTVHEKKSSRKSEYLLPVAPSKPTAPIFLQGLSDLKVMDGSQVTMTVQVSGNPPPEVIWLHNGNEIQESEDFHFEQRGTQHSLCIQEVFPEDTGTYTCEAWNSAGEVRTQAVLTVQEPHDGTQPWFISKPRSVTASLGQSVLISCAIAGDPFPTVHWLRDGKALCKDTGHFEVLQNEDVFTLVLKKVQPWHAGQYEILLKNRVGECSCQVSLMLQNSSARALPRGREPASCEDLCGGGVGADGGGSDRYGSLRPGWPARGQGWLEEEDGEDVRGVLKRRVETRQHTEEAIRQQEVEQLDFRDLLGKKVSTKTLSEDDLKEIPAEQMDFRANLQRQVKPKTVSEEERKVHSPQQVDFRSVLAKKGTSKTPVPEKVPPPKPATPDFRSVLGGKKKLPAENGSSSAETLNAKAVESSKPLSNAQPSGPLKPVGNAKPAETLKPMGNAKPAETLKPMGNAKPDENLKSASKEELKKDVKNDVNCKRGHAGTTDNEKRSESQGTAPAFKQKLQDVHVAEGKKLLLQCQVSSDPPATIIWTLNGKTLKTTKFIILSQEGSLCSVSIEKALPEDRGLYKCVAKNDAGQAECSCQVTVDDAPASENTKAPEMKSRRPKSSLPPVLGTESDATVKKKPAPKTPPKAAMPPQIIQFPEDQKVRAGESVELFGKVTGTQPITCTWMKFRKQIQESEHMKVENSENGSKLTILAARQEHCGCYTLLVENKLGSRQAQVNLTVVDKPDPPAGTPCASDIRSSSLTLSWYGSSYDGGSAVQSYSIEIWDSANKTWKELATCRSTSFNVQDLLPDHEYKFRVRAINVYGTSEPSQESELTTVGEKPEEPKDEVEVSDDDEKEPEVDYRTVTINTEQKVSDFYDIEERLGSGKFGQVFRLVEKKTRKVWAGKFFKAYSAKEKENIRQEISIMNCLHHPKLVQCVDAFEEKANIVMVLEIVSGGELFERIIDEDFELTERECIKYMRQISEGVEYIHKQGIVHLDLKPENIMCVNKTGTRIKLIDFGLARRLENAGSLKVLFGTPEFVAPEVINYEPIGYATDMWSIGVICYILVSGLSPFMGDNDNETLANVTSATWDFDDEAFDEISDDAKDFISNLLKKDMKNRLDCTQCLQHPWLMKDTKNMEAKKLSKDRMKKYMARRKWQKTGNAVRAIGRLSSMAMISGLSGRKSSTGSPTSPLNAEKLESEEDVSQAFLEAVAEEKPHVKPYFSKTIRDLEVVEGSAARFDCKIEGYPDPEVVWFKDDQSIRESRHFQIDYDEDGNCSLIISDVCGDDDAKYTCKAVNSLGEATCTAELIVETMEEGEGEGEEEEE
# In short: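 In vitro ATP-site competition binding assay against a panel of over 420 kinases (KinomeScan), with compound tested at 10 or 1 μM.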
# [4] = target: cGMP-dependent protein kinase 2 (Homo sapiens) (UniProt Q13237); experiment: Inhibition of PRKG2 (unknown origin) at 10 uM by Ambit Kinomescan binding assay
# [5] = target: Tyrosine-protein kinase CSK (Homo sapiens, UniProt P41240); experiment: Inhibition of CSK (unknown origin) at 10 uM by Ambit Kinomescan binding assay relative to control
# Tyrosine-protein kinase CSK, sequence (P41240 2-450 limits assumed): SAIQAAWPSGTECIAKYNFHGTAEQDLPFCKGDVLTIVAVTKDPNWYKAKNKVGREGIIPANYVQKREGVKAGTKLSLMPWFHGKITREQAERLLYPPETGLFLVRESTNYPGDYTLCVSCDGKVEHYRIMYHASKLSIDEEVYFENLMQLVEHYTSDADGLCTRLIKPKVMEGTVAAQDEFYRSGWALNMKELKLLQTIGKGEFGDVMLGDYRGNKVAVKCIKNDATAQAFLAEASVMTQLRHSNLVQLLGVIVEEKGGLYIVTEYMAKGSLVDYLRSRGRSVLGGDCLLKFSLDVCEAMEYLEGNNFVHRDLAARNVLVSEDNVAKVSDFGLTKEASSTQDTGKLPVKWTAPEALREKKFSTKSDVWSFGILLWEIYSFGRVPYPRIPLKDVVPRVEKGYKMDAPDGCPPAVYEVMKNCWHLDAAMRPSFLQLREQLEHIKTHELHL
# [6] = target: Tyrosine-protein kinase JAK1 (Homo sapiens) (UniProt P23458); experiment: Inhibition of JAK1 domain ACT labeling site in human Huh-7 cell lysate at 1 uM by KiNativ Profiling analysis relative to control; format: subcellular
# [7] = target: Calcium/calmodulin-dependent protein kinase type II subunit delta (Homo sapiens) (UniProt Q13557); experiment: Inhibition of CaMK2d Lys2 labeling site in human Huh-7 cell lysate at 1 uM by KiNativ Profiling analysis relative to control; format: subcellular
# [8] = target: Mitogen-activated protein kinase kinase kinase 4 (Homo sapiens) (UniProt Q9Y6R4); experiment: Inhibition of MAP3K4 Lys2 labeling site in human Huh-7 cells at 1 uM by KiNativ Profiling analysis relative to control; format: cell-based
# Mitogen-activated protein kinase kinase kinase 4 (Homo sapiens), sequence (Q9Y6R4 whole entry): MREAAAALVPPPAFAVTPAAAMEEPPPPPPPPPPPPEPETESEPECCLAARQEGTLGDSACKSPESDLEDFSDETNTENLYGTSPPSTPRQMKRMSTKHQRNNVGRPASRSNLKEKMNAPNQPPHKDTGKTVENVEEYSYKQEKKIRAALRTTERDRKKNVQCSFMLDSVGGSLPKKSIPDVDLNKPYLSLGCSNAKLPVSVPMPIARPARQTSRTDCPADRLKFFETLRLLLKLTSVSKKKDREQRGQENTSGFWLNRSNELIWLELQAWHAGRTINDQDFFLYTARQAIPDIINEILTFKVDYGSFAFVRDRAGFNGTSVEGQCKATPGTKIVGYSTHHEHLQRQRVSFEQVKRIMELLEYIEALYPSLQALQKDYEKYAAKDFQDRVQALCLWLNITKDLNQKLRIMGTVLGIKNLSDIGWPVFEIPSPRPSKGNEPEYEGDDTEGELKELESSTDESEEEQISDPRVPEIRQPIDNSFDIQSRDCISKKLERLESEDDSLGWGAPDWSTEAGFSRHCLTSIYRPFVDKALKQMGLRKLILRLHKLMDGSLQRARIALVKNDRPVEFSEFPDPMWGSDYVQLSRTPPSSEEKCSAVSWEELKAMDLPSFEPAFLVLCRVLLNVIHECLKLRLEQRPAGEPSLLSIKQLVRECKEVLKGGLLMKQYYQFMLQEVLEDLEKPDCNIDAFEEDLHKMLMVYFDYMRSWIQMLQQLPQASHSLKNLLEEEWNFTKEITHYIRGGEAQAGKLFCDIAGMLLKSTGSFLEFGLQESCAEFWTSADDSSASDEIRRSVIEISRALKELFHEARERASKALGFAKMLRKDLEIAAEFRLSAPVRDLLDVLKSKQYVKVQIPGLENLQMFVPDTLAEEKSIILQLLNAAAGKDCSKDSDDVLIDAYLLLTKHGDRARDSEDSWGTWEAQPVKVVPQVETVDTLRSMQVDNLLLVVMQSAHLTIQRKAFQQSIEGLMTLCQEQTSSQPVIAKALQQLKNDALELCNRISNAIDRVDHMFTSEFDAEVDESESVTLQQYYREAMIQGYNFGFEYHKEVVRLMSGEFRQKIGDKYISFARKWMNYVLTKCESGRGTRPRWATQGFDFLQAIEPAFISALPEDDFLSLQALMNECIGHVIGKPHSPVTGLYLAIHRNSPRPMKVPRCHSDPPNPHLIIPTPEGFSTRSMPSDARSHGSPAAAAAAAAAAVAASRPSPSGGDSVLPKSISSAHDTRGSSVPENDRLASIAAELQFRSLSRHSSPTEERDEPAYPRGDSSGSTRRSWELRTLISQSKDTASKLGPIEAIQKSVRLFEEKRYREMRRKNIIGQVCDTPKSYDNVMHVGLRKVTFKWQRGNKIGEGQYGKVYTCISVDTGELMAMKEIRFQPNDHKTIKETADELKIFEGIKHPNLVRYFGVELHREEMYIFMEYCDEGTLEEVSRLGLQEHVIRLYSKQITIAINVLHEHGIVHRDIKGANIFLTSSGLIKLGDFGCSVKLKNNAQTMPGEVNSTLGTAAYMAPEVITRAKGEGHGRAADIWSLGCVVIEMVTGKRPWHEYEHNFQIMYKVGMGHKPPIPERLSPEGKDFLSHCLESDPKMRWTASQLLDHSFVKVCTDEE
# [9] = target: Myosin light chain kinase, smooth muscle (Homo sapiens) (UniProt Q15746); experiment: Inhibition of MYLK (unknown origin) at 1 uM by Ambit Kinomescan binding assay relative to control; values are per cent of control
# [10] = system: Tyrosine-protein kinase ABL1 (Homo sapiens), P00519 [F317L]; experiment: Inhibition of nonphosphorylated ABL1 F317L mutant (unknown origin) at 1 uM by Ambit Kinomescan binding assay relative to control
# [11] = target: T1, Serine/threonine-protein kinase TAO3 (Homo sapiens) (UniProt Q9H2K8); experiment: Inhibition of TAOK3 (unknown origin) at 1 uM by Ambit Kinomescan binding assay relative to control; values are per cent of control
# T1 sequence (whole entry): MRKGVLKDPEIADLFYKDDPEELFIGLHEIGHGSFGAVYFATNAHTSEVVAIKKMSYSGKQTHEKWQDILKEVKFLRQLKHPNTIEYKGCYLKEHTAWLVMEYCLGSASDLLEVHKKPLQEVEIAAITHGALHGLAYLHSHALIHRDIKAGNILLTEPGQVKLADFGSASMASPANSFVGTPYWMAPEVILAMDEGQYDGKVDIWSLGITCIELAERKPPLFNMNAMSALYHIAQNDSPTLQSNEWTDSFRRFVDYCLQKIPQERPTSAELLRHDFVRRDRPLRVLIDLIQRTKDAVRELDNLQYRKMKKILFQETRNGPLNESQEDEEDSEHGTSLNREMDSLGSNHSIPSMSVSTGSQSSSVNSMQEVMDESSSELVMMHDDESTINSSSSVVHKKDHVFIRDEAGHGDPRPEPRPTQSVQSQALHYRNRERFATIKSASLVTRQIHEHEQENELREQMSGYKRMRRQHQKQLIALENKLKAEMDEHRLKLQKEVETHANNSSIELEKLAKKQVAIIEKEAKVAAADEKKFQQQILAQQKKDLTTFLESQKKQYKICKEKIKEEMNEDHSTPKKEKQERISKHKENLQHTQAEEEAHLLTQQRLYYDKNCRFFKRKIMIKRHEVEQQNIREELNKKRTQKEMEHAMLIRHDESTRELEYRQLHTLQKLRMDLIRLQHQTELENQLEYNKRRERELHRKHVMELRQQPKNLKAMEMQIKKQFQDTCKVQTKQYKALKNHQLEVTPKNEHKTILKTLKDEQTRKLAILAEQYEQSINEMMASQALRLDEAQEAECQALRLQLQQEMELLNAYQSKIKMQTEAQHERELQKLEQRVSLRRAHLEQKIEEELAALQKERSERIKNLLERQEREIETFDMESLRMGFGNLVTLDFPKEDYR
# [12] = target: T2, Mitogen-activated protein kinase kinase kinase 7 (Homo sapiens) (UniProt O43318); experiment: Inhibition of TAK1 (unknown origin) at 1 uM by Ambit Kinomescan binding assay relative to control; values are per cent of control
# T2 sequence (whole entry): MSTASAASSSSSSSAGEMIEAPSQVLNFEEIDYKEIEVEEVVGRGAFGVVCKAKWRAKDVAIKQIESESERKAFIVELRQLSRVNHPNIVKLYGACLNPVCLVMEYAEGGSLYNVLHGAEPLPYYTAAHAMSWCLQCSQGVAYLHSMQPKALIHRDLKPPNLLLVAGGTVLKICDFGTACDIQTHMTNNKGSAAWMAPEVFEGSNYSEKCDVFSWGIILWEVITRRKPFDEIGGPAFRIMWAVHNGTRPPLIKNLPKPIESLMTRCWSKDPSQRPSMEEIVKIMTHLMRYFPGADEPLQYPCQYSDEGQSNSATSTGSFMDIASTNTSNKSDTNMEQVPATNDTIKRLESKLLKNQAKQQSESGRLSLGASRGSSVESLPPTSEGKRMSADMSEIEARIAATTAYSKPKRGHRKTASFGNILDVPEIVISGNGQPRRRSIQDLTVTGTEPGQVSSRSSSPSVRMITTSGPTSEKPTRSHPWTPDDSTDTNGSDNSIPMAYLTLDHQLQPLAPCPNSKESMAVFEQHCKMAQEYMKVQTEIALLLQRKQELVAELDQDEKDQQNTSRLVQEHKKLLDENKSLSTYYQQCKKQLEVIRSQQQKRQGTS
# [13] = target: Serine/threonine-protein kinase 4 (Homo sapiens) (UniProt Q13043); experiment: Inhibition of MST1 Lys1 labeling site harbouring ETGQIVAIKQVPVESDLQEIIK in human A-375 cells at 5 uM by KiNativ Profiling analysis relative to control
# Serine/threonine-protein kinase 4 (Homo sapiens), sequence (Q13043 whole entry, looked up): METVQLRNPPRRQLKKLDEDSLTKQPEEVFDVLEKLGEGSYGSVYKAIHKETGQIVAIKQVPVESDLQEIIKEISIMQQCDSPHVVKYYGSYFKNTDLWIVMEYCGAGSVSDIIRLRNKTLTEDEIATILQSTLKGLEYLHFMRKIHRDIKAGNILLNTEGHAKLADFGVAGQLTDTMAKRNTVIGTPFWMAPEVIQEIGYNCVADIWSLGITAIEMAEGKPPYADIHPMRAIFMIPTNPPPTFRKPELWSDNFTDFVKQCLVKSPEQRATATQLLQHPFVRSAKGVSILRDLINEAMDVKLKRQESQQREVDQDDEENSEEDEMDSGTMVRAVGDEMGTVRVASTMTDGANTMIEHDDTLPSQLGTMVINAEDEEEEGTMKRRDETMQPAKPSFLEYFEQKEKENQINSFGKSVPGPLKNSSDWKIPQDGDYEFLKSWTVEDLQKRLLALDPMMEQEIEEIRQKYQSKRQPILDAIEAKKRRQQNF
# [14] = target: Serine/threonine-protein kinase pim-3 (Homo sapiens) (UniProt Q86V86); experiment: Inhibition of PIM3 (unknown origin) at 1 uM by Ambit Kinomescan binding assay relative to control; values are per cent of control
# [15] = target: Platelet-derived growth factor receptor alpha (Homo sapiens) (UniProt P16234); experiment: Inhibition of PDGFRA (unknown origin) at 1 uM by Ambit Kinomescan binding assay relative to control; values are per cent of control
# Calcium/calmodulin-dependent protein kinase type II subunit alpha (Homo sapiens), sequence (Q9UQM7 whole entry): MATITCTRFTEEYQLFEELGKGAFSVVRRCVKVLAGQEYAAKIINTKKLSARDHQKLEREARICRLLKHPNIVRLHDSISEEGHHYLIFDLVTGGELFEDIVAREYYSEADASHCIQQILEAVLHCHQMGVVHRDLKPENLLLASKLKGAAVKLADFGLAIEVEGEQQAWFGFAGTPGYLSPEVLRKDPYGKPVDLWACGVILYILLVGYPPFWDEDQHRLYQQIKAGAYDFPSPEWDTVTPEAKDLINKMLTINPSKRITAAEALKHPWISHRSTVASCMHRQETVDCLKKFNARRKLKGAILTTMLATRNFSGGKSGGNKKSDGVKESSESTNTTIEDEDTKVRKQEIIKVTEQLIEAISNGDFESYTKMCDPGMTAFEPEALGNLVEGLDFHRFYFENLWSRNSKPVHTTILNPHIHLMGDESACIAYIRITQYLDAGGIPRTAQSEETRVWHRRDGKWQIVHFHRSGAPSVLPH
structure (smiles),measurement,setting,value
CCN1CCN(Cc2ccc(NC(=O)c3ccc(C)c(Oc4ccnc5[nH]ccc45)c3)cc2C(F)(F)F)CC1,inhibition,[1],5.8%
same,inhibition,[2],19%
same,inhibition,[3],inactive
same,inhibition,[4],inactive
same,inhibition,[5],0.45%
CNc1cc(Oc2cc(C(=O)Nc3cc(-n4cnc(C)c4)cc(C(F)(F)F)c3)ccc2C)ncn1,inhibition,[6],4.9%
CNc1cc(Oc2cc(C(=O)Nc3cc(N4CCN(C)CC4)cc(C(F)(F)F)c3)ccc2C)ncn1,inhibition,[7],0.7%
same,inhibition,[8],77%
CCN1CCN(Cc2ccc(NC(=O)c3ccc(C)c(/C=C/c4cnc5[nH]ccc5c4OC)c3)cc2C(F)(F)F)CC1,residual activity,[9],81%
same,inhibition,[10],0%
same,percent of control,[11],0.75%
same,percent of control,[12],1.2%
same,inhibition,[13],27.6%
same,residual activity,[14],100%
same,residual activity,[15],2.6%

# — ChEMBL document CHEMBL5696442, “Discovery of type II inhibitors of TGFβ-activated kinase 1 (TAK1) and mitogen-activated protein kinase kinase kinase kinase 2 (MAP4K2)” (J Med Chem, 2015)
